In ChEMBL document CHEMBL3865803, “Bicyclic octahydrocyclohepta[b]pyrrol-4(1H)one derivatives as novel selective anti-hepatitis C virus agents” (Eur J Med Chem, 2016):

Columns and labels:
[1] = Selectivity index, ratio of CC50 for human Huh7.5 cells to EC50 for HCV genotype 1b infected in human Huh7/Rep-Feo1b replicon cells; design: species or system Huh-7
[2] = test system: Hepatitis C virus; assay: Antiviral activity against HCV genotype 2a infected in human Huh7.5-FGR-JC1-Rluc2A replicon cells assessed as inhibition of viral RNA replication at 50 uM measured after 48 hrs by luciferase reporter gene assay relative to control; assay type: functional, Hepacivirus hominis; settings: Huh-7, 48 h
How it was run: (§1)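 Replicon cells (gt1b firefly luciferase; gt2a Renilla luciferase) in DMEM/10% FBS with G418, ~1 × 10^4 cells/well, dosed 12 h after seeding with 50 µM compound or DMSO (1% final) for 48 h at 37 °C. Cells were PBS-washed and luciferase read; % inhibition was taken versus DMSO-treated cells, mean±SD, n=3.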

[3] = test system: Hepatitis C virus; assay: Antiviral activity against HCV genotype 1b infected in human Huh7/Rep-Feo1b replicon cells assessed as inhibition of viral RNA replication at 50 uM measured after 48 hrs by luciferase reporter gene assay relative to control; assay type: functional, Hepacivirus hominis; settings: Huh-7, 48 h; how it was run: as §1
[4] = test system: Hepatitis C virus; assay: Antiviral activity against HCV genotype 1b infected in human Huh7/Rep-Feo1b replicon cells assessed as inhibition of viral RNA replication measured after 48 hrs by luciferase reporter gene assay; assay type: functional, cell-based, Hepacivirus hominis; settings: Huh-7, 48 h
How it was run: (§2)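 EC50 from concentration-response in replicon cells (gt1b firefly, gt2a Renilla luciferase reporter) maintained with G418. Compound added 12 h post-seeding (~1 × 10^4 cells/well), 48 h exposure, DMSO 1% final. Luciferase was compared with DMSO controls; the value is the mean ± SD of three independent 8-12 point quarter-log dilution series, calculated with CalcuSyn.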

[5] = test system: Hepatitis C virus; assay: Antiviral activity against HCV genotype 2a infected in human Huh7.5-FGR-JC1-Rluc2A replicon cells assessed as inhibition of viral RNA replication incubated for 48 hrs by luciferase reporter gene assay; assay type: functional, cell-based, Hepacivirus hominis; settings: Huh-7, 48 h; how it was run: as §2
[6] = Cytotoxicity against human Huh7.5 cells measured after 48 hrs by MTS assay; assay type: toxicity, cell-based, Huh-7; settings: Huh7.5 cells
How it was run: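 Parental Huh7.5 cells were treated 12 h after seeding with 8-10 dilutions of compound or DMSO (1% final) for 48 h at 37 °C. Viability was read by MTS bioreduction to formazan. CC50 is the concentration halving the MTS signal, mean ± SD of three independent experiments.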

[7] = Selectivity index, ratio of CC50 for human Huh7.5 cells to EC50 for HCV genotype 2a infected in human Huh7.5-FGR-JC1-Rluc2A replicon cells; design: species or system Huh-7
[8] = test system: Hepatitis C virus; assay: Antiviral activity against Hepatitis C virus genotype 1b infected in human MH14 cells assessed as inhibition of viral RNA replication after 48 hrs by quantitative RT-PCR analysis; assay type: functional, cell-based
How it was run: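 MH-14 cells carrying HCV subgenomic replicons, in 12-well plates, were treated with a range of concentrations or DMSO 12 h after seeding. Cellular HCV RNA was quantified by qRT-PCR with HCV-specific primers, using β-actin primers as reference.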

Row | Structure (SMILES) | Ratio CC50/EC50 [1] | inhibition at 50 µM [2] [%] | inhibition at 50 µM [3] [%] | EC50 [4] [µM] | EC50 [5] [µM] | CC50 at 48 h [6] [µM] | Ratio CC50/EC50 [7] | inhibition ([8]; Hepacivirus hominis) | EC50 ([8]; MH14, 48 h) [µM]
1 | CCOC(=O)[C@@H]1C[C@@H]2/C(=N/O)CCCC[C@@H]2N1S(=O)(=O)c1ccc(C)cc1 (racemic) | 7.9 | 66 | 63 | 25.3 | 15.3 | > 200 | 13.1 | – | –
2 | CCOC(=O)[C@@H]1C[C@@H]2/C(=N/Nc3ccccc3)CCCC[C@@H]2N1S(=O)(=O)c1ccc(C)cc1 (racemic) | 112.4 | 70 | 88 | 1.8 | 4.5 | > 200 | 44.2 | Dose-dependent effect | 3.82
3 | CCOC(=O)[C@@H]1C[C@@H]2[C@@H](OC(C)=O)CCCC[C@@H]2N1S(=O)(=O)c1ccc(C)cc1 (racemic) | 7.3 | 73 | 60 | 27.2 | 25.8 | > 200 | 7.7 | – | –
4 | CCOC(=O)[C@@H]1C[C@@H]2/C(=N/NC(N)=S)CCCC[C@@H]2N1S(=O)(=O)c1ccc(C)cc1 (racemic) | 14 | 58 | 66 | 14.3 | 11.6 | > 200 | 17.3 | – | –
